Source: PubChem BioAssay
Activity calls are given as the source filed them.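 The calls were made as follows, unless noted: active = fluorescence slope after compound addition differing from the mean of all tested samples at 99.7% confidence, mostly higher but some lower; inactive = the rest.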

How the values were obtained:
[1] = inhibitors of TNFa-induced NFkB p65 translocation, primary screen, imaging, HUVEC, MLSMR starter and 10KST1 sets (AID 438;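 active = inhibition above 20% together with a positive visual image hit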;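 also: compound added about 3h40 before a 20 min TNFalpha stimulation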;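 as to inhibition: signal is the nuclear over cytoplasmic p65 intensity ratio per well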); settings: HUVEC TNFa-induced p65 nuclear translocation; cell count: measured here: nuclei count (cytotoxicity indicator), at 2.08 µM; inhibition: at 2 µM, stronger effect = higher value, 0% TNFa-plus-vehicle, 100% no-TNFa wells
[2] = inhibitors of mutant huntingtin aggregation, primary screen, imaging, exon1htt(103Q)mCFP cells, high-content imaging (AID 483;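 active = visual image review flags a hit and inhibition of aggregation exceeds 20%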;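 also: compound exposure lasted 3 days before fixation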;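 as to nuclei count: percent of the per-plate median nuclei count of sample wells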); settings: exon1htt(103Q)mCFP cell line, aggregate imaging, at 2 µM; inhibition of aggregation: stronger effect = higher value; nuclei count: measured here: cell count, toxicity
[3] = inhibitors of E-selectin induction by TNFa, primary screen, imaging, HUVEC, immunofluorescence, MLSMR starter and 10KST1 sets (AID 487;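 active = visually confirmed hit in the image check and inhibition above 20%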;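 as to inhibition: signal is fraction of cell area covered by stained E-selectin grains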;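 as to nuclei count: 100% = median nuclei count of all wells on the same plate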); settings: HUVEC TNFalpha-induced E-selectin immunofluorescence imaging, at 2 µM; inhibition: stronger effect = higher value; nuclei count: measured here: cell number, toxicity
[4] = target: Voltage-gated potassium channel subunit beta-2 (Rattus norvegicus) (UniProt P62483); experiment: KvBeta enzyme negative modulators, primary screen, biochemical, NADPH fluorescence (AID 622;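 active = fluorescence slope higher than the sample average by over 3 SD, cut at about -0.22 in these data, passing the limit was not always enough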;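 also: slope of raw intensity against log time taken from 70 to 1610 s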); settings: recombinant KvBeta, 4-cyanobenzaldehyde reduction, at 10 µM, stronger effect = higher value
[5] = target: Voltage-gated potassium channel subunit beta-2 (Rattus norvegicus) (UniProt P62483); experiment: KvBeta positive modulators, primary screen, biochemical, NADPH fluorescence (AID 623;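 active = NADPH fluorescence slope more negative than the mean of all samples by about 3 SD, 99.7% confidence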;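 also: fluorescence intensity change per second fitted from 20 to 320 s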); settings: Recombinant KvBeta, NADPH fluorescence decrease slope, 10 min; at 10 µM; stronger effect = lower value
[6] = target: Muscarinic acetylcholine receptor M4 (Homo sapiens) (UniProt P08173); experiment: compounds altering M4/GIRK thallium flux, either direction, primary screen, M4 allosteric agonist project, cell-based, HEK293 M4/GIRK, BTC-AM (AID 625); settings: at 10 µM, actives lie on both sides;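 also: thallium influx through GIRK channels coupled to M4 in HEK293 cells with BTC-AM dye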
In short: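 Assay system: HEK293 cells with M4 receptor and GIRK channels / Controls: carbachol and DMSO controls / Schedule: 1 h dye loading, 2 min kinetic read / Technique: kinetic fluorescence with BTC-AM dye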

[7] = inhibitors of Sendai virus-induced IRF3 signaling, primary screen, TLR/RLR signaling modifier project, cell-based, Sendai virus stimulus, luciferase, 10K MLSCN set (AID 602276;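 active = inhibition at or above 50% at 10 µM; inactive = inhibition below 50%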;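 also: firefly luciferase from ISG56 promoter only with Renilla not read in this screen; 0% = Sendai virus plus DMSO and 100% = medium plus DMSO without virus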); settings: HEK293 RL24 IRF3 luciferase reporter, at 10 µM, stronger effect = higher value
[8] = inhibitors of poly I:C-induced TLR3 signaling, primary screen, cell-based, poly I:C stimulus, luciferase, 10K MLSCN set (AID 602277;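 active = inhibition of the reporter signal at or above 50%; inactive = inhibition below 50%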); settings: HEK293-TLR3 RL24 IRF3 luciferase reporter, at 10 µM, stronger effect = higher value

Sequence of Voltage-gated potassium channel subunit beta-2 (Rattus norvegicus) (P62483 whole entry, looked up): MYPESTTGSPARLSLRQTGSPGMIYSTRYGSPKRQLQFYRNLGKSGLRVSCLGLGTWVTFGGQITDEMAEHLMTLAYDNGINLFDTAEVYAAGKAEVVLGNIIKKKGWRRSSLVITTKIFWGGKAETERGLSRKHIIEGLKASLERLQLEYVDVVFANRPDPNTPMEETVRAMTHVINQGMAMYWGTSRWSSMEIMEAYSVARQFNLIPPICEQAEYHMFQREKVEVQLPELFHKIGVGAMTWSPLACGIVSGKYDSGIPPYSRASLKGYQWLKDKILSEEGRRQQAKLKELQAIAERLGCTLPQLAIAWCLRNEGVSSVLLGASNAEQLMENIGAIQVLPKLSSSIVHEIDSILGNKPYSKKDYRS
Sequence of Muscarinic acetylcholine receptor M4 (Homo sapiens) (P08173 whole entry, looked up): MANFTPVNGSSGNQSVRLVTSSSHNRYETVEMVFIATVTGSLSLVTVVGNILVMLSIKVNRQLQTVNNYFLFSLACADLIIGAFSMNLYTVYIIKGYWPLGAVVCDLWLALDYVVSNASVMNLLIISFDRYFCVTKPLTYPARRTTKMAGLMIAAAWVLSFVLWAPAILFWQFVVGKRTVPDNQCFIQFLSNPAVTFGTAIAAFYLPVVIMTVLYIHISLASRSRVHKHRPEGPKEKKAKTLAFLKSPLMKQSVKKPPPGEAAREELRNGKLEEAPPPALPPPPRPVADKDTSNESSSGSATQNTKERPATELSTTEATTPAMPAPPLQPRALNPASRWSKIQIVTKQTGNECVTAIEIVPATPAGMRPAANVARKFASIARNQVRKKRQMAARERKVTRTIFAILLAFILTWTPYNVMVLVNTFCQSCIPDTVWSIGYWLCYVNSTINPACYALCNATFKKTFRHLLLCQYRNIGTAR

| SMILES | cell count [1] | inhibition [1] | inhibition of aggregation [2] | nuclei count [2] [%] | inhibition [3] | nuclei count [3] [%] | fluorescence slope [4] | NADPH fluorescence slope [5] | fluorescence slope [6] | inhibition [7] | inhibition [8] |
| --- | --- | --- | --- | --- | --- | --- | --- | --- | --- | --- | --- |
| O=C(Cn1c(=O)[nH]n(-c2ccccc2)c1=O)N1CCCc2ccccc21 | 328 | 0% (inactive) | -15.3% (inactive) | 117 | -87.1% (inactive) | 118 | -0.387 (inactive) | -5.1e-05 (inactive) | 0.00957 (inactive) | 14.4% (inactive) | 25.6% (inactive) |
| CNC(=O)c1ccccc1NC(=O)c1c(O)c2c([nH]c1=O)CCCC2 | 433 | 16.6% (inactive) | -9.3% (inactive) | 98.8 | -19.5% (inactive) | 108 | -0.47 (inactive) | -5.8e-05 (inactive) | 0.00682 (inactive) | 4.16% (inactive) | 16.9% (inactive) |
| CCOC(=O)N1CCC(NC(=O)C2CCCN2C(=O)OCc2ccccc2)CC1 (stereo not drawn) | 861 | -0.5% (inactive) | -11.6% (inactive) | 120 | -19.6% (inactive) | 110 | -0.561 (inactive) | -1.3e-05 (inactive) | 0.00566 (inactive) | -11.6% (inactive) | -1.88% (inactive) |
| c1ccc(CC2CCN(Cc3nc(-c4ccccc4)no3)CC2)cc1 | 229 | 4.2% (inactive) | -5.2% (inactive) | 81.6 | -139% (inactive) | 124 | -0.456 (inactive) | -1.9e-05 (inactive) | 0.00542 (inactive) | 5.55% (inactive) | -19% (inactive) |
| Cc1ccc(CSc2nc3c(c(=O)[nH]2)C(c2ccncc2)C2=C(CCCC2=O)N3)cc1 (stereo not drawn) | 518 | -16.7% (inactive) | 3.6% (inactive) | 79.3 | -14.5% (inactive) | 87.2 | -0.457 (inactive) | -3.5e-05 (inactive) | 0.00543 (inactive) | 21.7% (inactive) | 15.5% (inactive) |
| CCOC(=O)NC(c1ccccc1)C1CCCCC1=O (stereo not drawn) | 486 | -3.4% (inactive) | -0.1% (inactive) | 103 | -25.5% (inactive) | 105 | -0.565 (inactive) | 1e-05 (inactive) | 0.00674 (inactive) | 14.4% (inactive) | 18.4% (inactive) |
| O=C1CCCC2=C1C(c1ccsc1)CC(=O)N2c1ccccc1 (stereo not drawn) | 550 | -11.1% (inactive) | -6.3% (inactive) | 100 | -88.5% (inactive) | 95.1 | -0.422 (inactive) | -0.000362 (inactive) | 0.00622 (inactive) | 15.9% (inactive) | 19.3% (inactive) |
| CSc1nnc2c3ccccc3n(CCc3ccccc3)c2n1 | 665 | -0.5% (inactive) | 20.5% (inactive) | 83.8 | 19.4% (inactive) | 104 | -0.342 (inactive) | 1.9e-05 (inactive) | 0.00531 (inactive) | -13.2% (inactive) | -163% (inactive) |
| O=C(CN1CCN(c2ncc(C(F)(F)F)cc2Cl)CC1)Nc1ccc2c(c1)OCO2 | 407 | -5.7% (inactive) | 4.8% (inactive) | 106 | -11.6% (inactive) | 104 | -0.559 (inactive) | -4.3e-05 (inactive) | 0.00584 (inactive) | 7.72% (inactive) | 11.6% (inactive) |
| COC(=O)c1c(NC(=O)C2CC=CCC2C(=O)O)sc(C(N)=O)c1C (stereo not drawn) | 654 | -2.4% (inactive) | 7.8% (inactive) | 96.4 | -10.1% (inactive) | 113 | -0.495 (inactive) | -4.4e-05 (inactive) | 0.00475 (inactive) | 0.24% (inactive) | 11% (inactive) |
| CC1C(O)=C(c2nc3ccccc3[nH]2)C(=N)N1c1ccccc1 (stereo not drawn) | 331 | 2.2% (inactive) | -12.9% (inactive) | 103 | -1.7% (inactive) | 104 | -0.482 (inactive) | -2.5e-05 (inactive) | 0.00621 (inactive) | -3.95% (inactive) | -41% (inactive) |
| CCN1CCN(C(=O)c2ccc3c(=O)n(CCC4=CCCCC4)c(=O)[nH]c3c2)CC1 | 465 | 3.4% (inactive) | -14% (inactive) | 95.8 | -29.3% (inactive) | 114 | -0.576 (inactive) | -7.8e-05 (inactive) | 0.00535 (inactive) | -36.8% (inactive) | -73.5% (inactive) |
| Cc1nc2ccccn2c1/C(O)=C1\C(=O)C(=O)N(CCN2CCOCC2)C1c1cccs1 (stereo not drawn) | 318 | 0.2% (inactive) | 0.3% (inactive) | 99.6 | -41.3% (inactive) | 116 | -0.301 (inactive) | -1.7e-05 (inactive) | 0.00659 (inactive) | -0.701% (inactive) | 7.4% (inactive) |
